# Source: PubChem BioAssay
# Active and inactive are the calls of the source.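 The calls were made as follows, unless noted: active = viability at or below 10% of carrier control in both of two separate runs; inconclusive = viability at or below 10% in only one of the two runs; inactive = the rest.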
# What was measured:
# [1] = SK-BR-3 cell growth inhibitors, pilot screen, 24 h, human (AID 572); conditions: SK-BR-3 viability, CellTiter-Glo luminescence, at 10 µM, stronger effect = lower value;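 also: compound exposure lasted between 18 and 24 h rather than exactly 24 h; 100% = carrier-treated control wells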
# [2] = HUVEC growth inhibition – cell-based, human, primary screen (AID 575;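 active = viability at or below 30% in both replicate assays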;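 also: 100% = median of untreated cell wells with 0.1% DMSO on each plate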); conditions: HUVEC proliferation, CellTiter-Glo luminescence, 72 h; at 10 µM; stronger effect = lower value
# Summary of the method: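 Test system – primary HUVEC, no more than 12 passages · Dosing – one dose, 10 µM final, 0.1% DMSO · Times – 72 h treatment at 37 °C · Measured by – ATP-based CellTiter-Glo luminescent read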
# [3] = growth inhibitors of H69AR lung tumor, primary screen, human, duplicate replicates (AID 580;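 active = viability at or under a set limit in both replicates, limit being median viability minus 3 SD, cut at about 48% in these data, passing the limit was not always enough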;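 also: 100% = mean luminescence of untreated wells and 0% = no signal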); conditions: H69AR lung tumor cells viability, ATP luminescence, 72 h; at 10 µM; stronger effect = lower value
# [4] = reversal of MRP1-mediated doxorubicin resistance, pilot screen, H69AR cells, doxorubicin co-treatment (AID 601;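 active = viability loss from added drug above about 55%, and viability with drug at most 40%, in both replicates, limit read from the data, passing the limit was not always enough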); conditions: CellTiter-Glo, 72 h, at 10 µM; for differential viability (reversal): stronger effect = higher value
# [5] = 384-well plate pilot, post-Golgi transport modulator project, inhibition of yeast transport mutant growth (AID 636; in the data active = inhibition above about 31%); conditions: absorbance 615 nm, about 18 h, stronger effect = higher value
# [6] = growth suppression of yeast trafficking mutant, preliminary HTS, modulators of trafficking downstream of Golgi apparatus project, 1536-format plate, OD 615 nm (AID 637; in the data active = inhibition above about 30%); conditions: yeast transport mutant growth, absorbance 615 nm, 18 h; stronger effect = higher value
# [7] = H69AR cells + 2 uM doxorubicin, measured here: viability with 2 uM doxorubicin, stronger effect = lower value
# [8] = H69AR cells, compound alone cytotoxicity
Compound,viability [1],viability [2],viability [3],differential viability (reversal) ([4]; H69AR cells + 2 uM doxorubicin),"viability [4, 7] [%]","viability [4, 8] [%]",inhibition [5],inhibition [6]
CCSc1nc(O)c(C2OC(=O)c3c2ccc(OC)c3OC)c(=O)n1-c1ccccc1 (stereo not drawn),129% (inactive),94.5% (inactive),96.5% (inactive),11.4% (inactive),85.1,96.5,-9.45% (inactive),4.35% (inactive)
CC1(C)CC(=O)C2=C(C1)Nc1ccccc1N=C2,66% (inactive),82.3% (inactive),70.3% (inactive),-19.7% (inactive),90,70.3,-0.41% (inactive),2.73% (inactive)
Cc1ccc2c(c1)NC(=O)C(CC(=O)NCCCN1CCN(c3cc(Cl)ccc3C)CC1)O2 (stereo not drawn),75.5% (inactive),1.67% (active),22.9% (active),-17.8% (inactive),40.7,22.9,3.07% (inactive),0.98% (inactive)
CN=c1sc2ccccc2n1CC(O)COCc1ccco1 (stereo not drawn),107% (inactive),86.6% (inactive),98.4% (inactive),10.8% (inactive),87.5,98.4,-8.49% (inactive),1.94% (inactive)
CN(C(=O)C1CCOC1)c1nnc(-c2cccnc2)s1 (stereo not drawn),92% (inactive),101% (inactive),88.5% (inactive),4.19% (inactive),84.3,88.5,-1.23% (inactive),19.4% (inactive)
NS(=O)(=O)c1ccc(CCNC(=O)CCC2COc3ccccc3O2)cc1 (stereo not drawn),90% (inactive),105% (inactive),95.8% (inactive),8.33% (inactive),87.5,95.8,-5.62% (inactive),0.16% (inactive)
O=C1CC(c2ccccc2)NC(=O)N1 (stereo not drawn),78% (inactive),105% (inactive),98.8% (inactive),2.63% (inactive),96.1,98.8,-7.26% (inactive),-0.36% (inactive)
C=CCSc1nnc(NC(=O)c2ccc(S(=O)(=O)NCC3CCCO3)cc2)s1 (stereo not drawn),97% (inactive),84.3% (inactive),90.4% (inactive),-2.83% (inactive),93.2,90.4,-3.84% (inactive),-3.71% (inactive)
COc1ccc(C(=O)CSc2nnc(-c3ccc(C)cc3)o2)cc1,97% (inactive),110% (inactive),86.4% (inactive),-2.64% (inactive),89,86.4,4% (inactive),5.09% (inactive)
Nc1ncnc2c1ncn2[C@@H]1O[C@H](CO)[C@@H](O)[C@H]1O,105% (inactive),93.9% (inactive),113% (inactive),25.9% (inactive),87,113,-2.47% (inactive),0.33% (inactive)
O=C(O)c1ccc(CSc2ncn[nH]2)cc1,107% (inactive),105% (inactive),94.4% (inactive),-6.27% (inactive),101,94.4,-6.16% (inactive),0.55% (inactive)
CC(O)Cn1cnc2c1c(=O)n(C)c(=O)n2C (stereo not drawn),107% (inactive),106% (inactive),95.8% (inactive),-0.25% (inactive),96.1,95.8,-1.04% (inactive),0.17% (inactive)
CCN(CC)C(c1ccc(C)cc1)c1nnnn1C1CCCCC1 (stereo not drawn),64% (inactive),102% (inactive),75.5% (inactive),7% (inactive),68.5,75.5,-6.13% (inactive),-4.73% (inactive)
COc1cc(C(=O)NCC(=O)OCC(=O)c2ccc[nH]2)cc(OC)c1OC,76% (inactive),101% (inactive),91.5% (inactive),-3.86% (inactive),95.3,91.5,-4.38% (inactive),-0.55% (inactive)
CCOC(=O)/C=C1\SCC(=O)N1Cc1nnc(-c2ccccc2Br)o1,107% (inactive),97.5% (inactive),91.3% (inactive),3.01% (inactive),88.2,91.3,-7.81% (inactive),1.82% (inactive)
Cn1c(=O)c2c(nc(CN3CCCCC3)n2CCCc2ccccc2)n(C)c1=O,122% (inactive),103% (inactive),81.7% (inactive),0.72% (inactive),81,81.7,-1.3% (inactive),6.23% (inactive)
CCc1cccc(NC(=O)CN(C)S(=O)(=O)c2cccc3nsnc23)c1,92% (inactive),90.3% (inactive),91.8% (inactive),7.68% (inactive),84.1,91.8,-5.68% (inactive),-2.55% (inactive)
CS(=O)(=O)N1CCCC(C(=O)N2CCOCC2)C1 (stereo not drawn),97% (inactive),108% (inactive),98.3% (inactive),4.13% (inactive),94.2,98.3,-2.6% (inactive),-1.15% (inactive)

Compound,viability [1],viability [2],viability [3],differential viability (reversal) ([4]; H69AR cells + 2 uM doxorubicin),"viability [4, 7] [%]","viability [4, 8] [%]",inhibition [5],inhibition [6]
O=C(Nc1ncc2c(n1)CC(c1ccccc1)CC2=O)c1ccco1 (stereo not drawn),102% (inactive),98.3% (inactive),81.8% (inactive),5.16% (inactive),76.7,81.8,-5.21% (inactive),-0.16% (inactive)
Cc1nc(SCC(=O)Nc2cc(C)on2)c2c3c(sc2n1)CCCC3,66.5% (inactive),78.5% (inactive),30.4% (active),6.21% (inactive),24.2,30.4,-2.97% (inactive),-1.11% (inactive)
c1ccc(CSc2nnc(-c3cccs3)n2Cc2ccco2)cc1,86% (inactive),90.3% (inactive),83.2% (inactive),-0.12% (inactive),83.4,83.2,1.37% (inactive),-0.65% (inactive)
O=c1c(O)c(-c2ccc(O)cc2O)oc2cc(O)cc(O)c12,94% (inactive),97.5% (inactive),97.4% (inactive),-2.28% (inactive),99.6,97.4,-3.77% (inactive),-1.33% (inactive)
CN/C=C1\C(=O)C(C)(C)Oc2ccc3ccc(=O)oc3c21,112% (inactive),91.5% (inactive),87.9% (inactive),0.24% (inactive),87.7,87.9,-6.53% (inactive),0.18% (inactive)
Cc1c(C(=O)NCc2ccoc2)oc2ccc3c(c12)C(=O)CC(C)(C)O3,129% (inactive),75.1% (inactive),76.2% (inactive),-2.74% (inactive),78.9,76.2,-0.52% (inactive),3.77% (inactive)
Cc1nn(Cc2ccccc2)c2c1C(c1ccncc1)C(C#N)=C(N)O2 (stereo not drawn),96% (inactive),86% (inactive),85% (inactive),-2.68% (inactive),87.7,85,-4.8% (inactive),-3.27% (inactive)
C#CCN(C)Cc1ccccc1,96% (inactive),94.3% (inactive),93.8% (inactive),-6.42% (inactive),100,93.8,0.26% (inactive),-1.17% (inactive)
Cc1cc(=O)n2nc(N3CCCC(C(=O)N4CCN(C)CC4)C3)sc2n1 (stereo not drawn),110% (inactive),101% (inactive),95.7% (inactive),7.05% (inactive),88.7,95.7,-5.81% (inactive),-5.09% (inactive)
Cc1cccc(N2CCN(C(=O)C3CCCN(S(=O)(=O)c4cnc[nH]4)C3)CC2C)c1 (stereo not drawn),90% (inactive),90.2% (inactive),95.6% (inactive),6.94% (inactive),88.7,95.6,-0.26% (inactive),-0.98% (inactive)
NC(=O)N1c2ccccc2C=Cc2ccccc21,95% (inactive),79.4% (inactive),107% (inactive),9.74% (inactive),97.1,107,-2.86% (inactive),3.17% (inactive)
Cc1ccc(NC(=O)c2ccco2)c(NC(=O)CN2C(=O)c3ccccc3C2=O)c1,97% (inactive),110% (inactive),87.6% (inactive),-18.2% (inactive),106,87.6,-0.41% (inactive),3.27% (inactive)
Cc1nc(NC(=O)c2csc3ccccc23)sc1C,100% (inactive),83% (inactive),78.2% (inactive),-3.3% (inactive),81.5,78.2,3.84% (inactive),-2.74% (inactive)
Cc1nnc(C)c2c(C)n(Cc3ccc4c(c3)OCO4)c(C)c12,76% (inactive),91% (inactive),80.9% (inactive),6.03% (inactive),74.8,80.9,-0.55% (inactive),24.5% (inactive)
Cc1cc(Oc2ccc(Cl)cc2)nc(-c2ccccc2O)n1,98% (inactive),84.7% (inactive),93.9% (inactive),3.2% (inactive),90.7,93.9,2.73% (inactive),-7.38% (inactive)
Cc1csc(NC(=O)c2ccoc2C)n1,103% (inactive),84.6% (inactive),86.3% (inactive),-5.44% (inactive),91.8,86.3,-4.66% (inactive),-8.39% (inactive)
COC(=O)Nc1sccc1C(=O)Nc1sccc1C(=O)OC,62% (inactive),88.5% (inactive),52.2% (inactive),-13.8% (inactive),66,52.2,2.47% (inactive),-2.36% (inactive)
COC(=O)Nc1sc2c(c1C(N)=O)CCCCCC2,89% (inactive),105% (inactive),99.5% (inactive),19.3% (inactive),80.2,99.5,-1.82% (inactive),5.25% (inactive)
